Laboratory results published in ChEMBL document CHEMBL4316619 (Bioorg Med Chem Lett, 2019).
pEC50: −log10 of the molar value. Calls of active or inactive are those of the source. No cut-off for these calls is given here.

What was measured:
Saccharomyces cerevisiae = assay: Effect on growth of Yeast 9526-6-2 harboring pYES at 50 uM measured up to 60 hrs; format: organism-based; settings: in vivo
Summary of the method: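 Control yeast carrying empty pYES and NS1-expressing NS1-pYES strain grown with DMSO or compound at 50 μM. Growth measured as OD600 at 22, 42 and 60 h.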

[1] = Terminal half life in C57BL/6 mouse plasma at 30 mg/kg, ip; format: ADME, organism-based; settings: C57BL/6, mouse, plasma, read-out: beta t1/2 (converted)
Summary of the method: (§1)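 Male C57BL/6 mice, single intraperitoneal 30 mg/kg dose, N=3. Plasma, liver and lung concentrations followed over time to give concentration-time profiles, from which Tmax, Cmax, terminal t1/2, AUClast and AUCINF were derived.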

[2] = (§2) Cytotoxicity against MDCK cells assessed as reduction in cell viability measured on day 5 by Celltiter-Glo luminescence assay; format: cell-based, Canis lupus familiaris; settings: dog, MDCK cells
Summary of the method: (§3)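 MDCK cells were infected with seasonal influenza A strains through NIAID resources and scored for protection from virus-induced cell death. Compounds were tested at four concentrations (0.8, 4, 20, 100 μM). EC50/EC90 (reduction of viral cell death) and CC50 (reduction of cell viability) were derived in μM, and SI50 = CC50/EC50.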

[3] = Terminal half life in C57BL/6 mouse liver at 30 mg/kg, ip; format: ADME, organism-based; settings: read-out: beta t1/2 (converted); summary of the method: as §1
[4] = Stability of the compound in mouse liver microsomes assessed as parent compound remaining measured after 15 mins; format: ADME, Microsome; settings: read-out: Stability
Summary of the method: (§4)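 Mouse liver microsomes; percent parent compound remaining measured at 0, 15 and 30 min.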

[5] = Tmax in C57BL/6 mouse liver at 30 mg/kg, ip; format: ADME, organism-based; summary of the method: as §1
[6] = Toxicity in C57BL/6 mouse assessed as effect on liver at 30 mg/kg, ip; format: organism-based; settings: in vivo
[7] = AUC (infinity) in C57BL/6 mouse plasma at 30 mg/kg, ip; format: ADME, organism-based; set-up: dose 30 mg/kg, route intraperitoneal, time infinity
Summary of the method: (§5)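 Male C57BL/6 mice received a single intraperitoneal dose of 30 mg/kg (N=3). Compound concentrations were followed over time in plasma, liver and lung. Tmax, Cmax, terminal t1/2, AUClast and AUCINF were derived from the mean concentration-time profiles.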

[8] = Tmax in C57BL/6 mouse lung at 30 mg/kg, ip; format: ADME, organism-based; summary of the method: as §1
[9] = Stability of the compound in mouse liver microsomes assessed as parent compound remaining measured after 30 mins; format: ADME, Microsome; settings: read-out: Stability; summary of the method: as §4
[10] = Terminal half life in C57BL/6 mouse lung at 30 mg/kg, ip; format: ADME, organism-based; settings: read-out: beta t1/2 (converted); summary of the method: as §1
[11] = Apparent permeability across apical to basolateral side in human Caco2 cells measured after 2 hrs; format: ADME, cell-based; settings: caco-2, 2 h
Summary of the method: (§6)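 Permeability was measured across Caco-2 monolayers in both directions, apical to basolateral and basolateral to apical. […] Runs were done with and without 3% BSA, and mass recovery (%) was reported for each direction. Efflux ratio = Papp B→A / Papp A→B.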

[12] = Cmax in C57BL/6 mouse lung at 30 mg/kg, ip; format: ADME, organism-based; set-up: dose 30 mg/kg, route intraperitoneal; summary of the method: as §5
[13] = Stability of the compound in mouse liver microsomes assessed as parent compound remaining measured immediately; format: ADME, Microsome; settings: read-out: Stability; summary of the method: as §4
[14] = AUC (infinity) in C57BL/6 mouse liver at 30 mg/kg, ip; format: ADME, organism-based; set-up: dose 30 mg/kg, time infinity, route intraperitoneal; summary of the method: as §5
[15] = Cmax in C57BL/6 mouse plasma at 30 mg/kg, ip; format: ADME, organism-based; set-up: dose 30 mg/kg, route intraperitoneal; settings: C57BL/6, mouse, plasma, read-out: Cmax; summary of the method: as §5
[16] = Toxicity in C57BL/6 mouse assessed as effect on lungs at 30 mg/kg, ip; format: organism-based; settings: in vivo
[17] = AUClast in C57BL/6 mouse plasma at 30 mg/kg, ip; format: ADME, organism-based; set-up: dose 30 mg/kg, route intraperitoneal, time 0 - last; summary of the method: as §5
[18] = Aqueous kinetic solubility of the compound; format: physicochemical; settings: buffer
[19] = Cmax in C57BL/6 mouse liver at 30 mg/kg, ip; format: ADME, organism-based; set-up: dose 30 mg/kg, route intraperitoneal; summary of the method: as §5
[20] = AUClast in C57BL/6 mouse liver at 30 mg/kg, ip; format: ADME, organism-based; set-up: dose 30 mg/kg, time 0 - last, route intraperitoneal; summary of the method: as §5
[21] = AUClast in C57BL/6 mouse lung at 30 mg/kg, ip; format: ADME, organism-based; set-up: dose 30 mg/kg, route intraperitoneal, time 0 - last; summary of the method: as §5
MDCK [22] = assay: Cytotoxicity against MDCK cells assessed as reduction in cell viability measured after 48 hrs by CellTiter Glo assay; format: cell-based, Canis lupus familiaris; settings: dog
Summary of the method: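 MDCK cells were incubated with compound under the conditions of the 48 h replication assay. Cytotoxicity was read with the CellTiter-Glo ATP viability assay. Follow-up viability testing used 5, 10, 50 and 100 μM.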

[23] = Tmax in C57BL/6 mouse plasma at 30 mg/kg, ip; format: ADME, organism-based; settings: C57BL/6, mouse, plasma, read-out: Tmax; summary of the method: as §1
[24] = Toxicity in C57BL/6 mouse assessed as adverse effect at 30 mg/kg, ip; format: organism-based; settings: in vivo
[25] = AUC (infinity) in C57BL/6 mouse lung at 30 mg/kg, ip; format: ADME, organism-based; set-up: dose 30 mg/kg, route intraperitoneal, time infinity; summary of the method: as §5
[26] = Apparent permeability across basolateral to apical side in human Caco2 cells measured after 2 hrs; format: ADME, cell-based; settings: caco-2, 2 h; summary of the method: as §6
MDCK [27] = assay: as §2; format: cell-based, Canis lupus familiaris; settings: dog, mdck; summary of the method: as §3
Influenza A virus H3N2 = assay: Antiviral activity against Influenza A virus (A/Brisbane/10/2007(H3N2)) infected in MDCK cells assessed as reduction in virus-induced cytopathic effect measured on day 5 by Celltiter-Glo luminescence assay; format: functional, organism-based; settings: 120 h; summary of the method: as §3
Influenza B virus = assay: Antiviral activity against Influenza B virus (B/Brisbane/60/2008) infected in MDCK cells assessed as reduction in virus-induced cytopathic effect measured on day 5 by Celltiter-Glo luminescence assay; format: functional, organism-based
Influenza A virus [28] = assay: Antiviral activity against Influenza A virus A/PR/8/34 (H1N1) infected in MDCK cells assessed as fold reduction in virus titer at 10 uM measured after 48 hrs by hemagglutination assay relative to control; format: functional, A/Puerto Rico/8/1934(H1N1)
Summary of the method: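 MDCK cells were infected with A/PR/8/34 (H1N1) at MOI 0.1 and incubated with compound for 48 h. Supernatant virus was then quantified by hemagglutination assay and standard TCID50 analysis. The single-concentration screen used 10 μM and reports fold reduction in titer. Dose-response runs used triplicate cultures, with percent titer decrease back-calculated from TCID50.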

Influenza A virus [29] = assay: Antiviral activity against Influenza A virus (A/California/7/2009(H1N1)) infected in MDCK cells assessed as reduction in virus-induced cytopathic effect measured on day 5 by Celltiter-Glo luminescence assay; format: functional, organism-based; settings: 120 h; summary of the method: as §3

COc1cc(-c2ccnc3c2c(C)nn3-c2cccc(C(F)(F)F)c2)ccc1O
Activity (Saccharomyces cerevisiae): Non-Toxic
half-life [1]: 5.2 h
CC50 at 5 day [2]: 24.5 to 49 µM
half-life [3]: 5.3 h
remaining at 0.25 h [4]: 25%
Tmax [5]: 4.98 min
Activity [6]: Non-Toxic
AUC(0-inf) [7]: 5.97 µg·h/mL
Tmax [8]: 4.98 min
remaining at 0.5 h [9]: 16%
half-life [10]: 5 h
Papp [11]: 1.3 nm/s
Cmax [12]: 36.2 µg/mL
remaining at 0 min [13]: 100%
AUC(0-inf) [14]: 120 µg·h/mL
Cmax [15]: 4.47 µg/mL
Activity [16]: Non-Toxic
AUC(0-t) [17]: 5.96 µg·h/mL
Kinetic_solubility [18]: 1.7 µM
Cmax [19]: 64 µg/mL
AUC(0-t) [20]: 119 µg·h/mL
AUC(0-t) [21]: 49.1 µg·h/mL
Activity (MDCK [22]): Non-Toxic
Tmax [23]: 4.98 min
Activity [24]: Non-Toxic
AUC(0-inf) [25]: 49.1 µg·h/mL
Papp [26]: 3.8 nm/s

CCOc1cc(-c2c(C#N)c(O)nc3c2c(C)nn3-c2ccc(F)cc2)ccc1O
CC50 (MDCK [27]): > 50 µM
pEC50 (Influenza A virus H3N2): 4.32
EC90 (Influenza A virus H3N2): > 50 µM
Activity (Influenza B virus): inactive
Activity (MDCK [22]): Non-Toxic
fold change (FC) (Influenza A virus [28]): 2
pEC50 (Influenza A virus [29]): 5.77
EC90 (Influenza A virus [29]): 4.9 µM
